Assay outcomes (PubChem)
Kir21 block – inhibitors of mouse Kir2.1 inward-rectifier potassium channel | B-score at 10 µM | AID 1672 | actives 0.85% (n = 310,000) | HEK293-Kir2.1, FluxOR thallium flux fluorescence; hits give low values;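 active means fluorescence ratio B-score at or below minus 3 SD of library scores, with starting-brightness B-score within 2 SD, cut at about -4.2 in these data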;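 further: channel flux triggered by added potassium and thallium sulfate stimulus; B-score of peak minus minimum fluorescence over baseline after thallium stimulus; more negative B-score means stronger Kir2.1 block with less thallium influx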
KCNK9 inh – inhibitors of human KCNK9 two-pore domain potassium channel. AID 488922. Q9NPC2. actives 1.2% (n = 310,000). B-score at 10 µM. HEK293 KCNK9, FluxOR thallium flux fluorescence; hits give low values;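 active means ratio B-score over 3 SD below the library mean, with starting fluorescence within 5 SD of its mean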;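 further: negative B-score means less thallium flux so channel inhibition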
KCNK3 block – human KCNK3 channel inhibition, primary screen; actives 0.84% (n = 340,000); AID 602410; CHO-KCNK3 thallium flux, FluxOR fluorescence; hits give low values; B-score at 10 µM; O14649;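 active means B-score under library mean minus 4 SD, starting fluorescence ratio at most library mean plus 5 SD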;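 further: more negative B-score means stronger inhibition of thallium flux through KCNK3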
hERG rescue – hERG (human) protection from proarrhythmic block; activation (rescue from dofetilide block), less the hit threshold, % at 10 µM; actives 0.51% (n = 310,000); Q12809; CHO-hERG, FluxOR thallium flux, dofetilide IC70 present; AID 1511;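 active means activation above the mean of controls blocked by dofetilide plus 5 SD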;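 further: thallium influx through hERG after potassium depolarization seen as dye fluorescence rise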
KCNQ1 pot – human KCNQ1 channel potentiation or activation | P51787 | CHO-K1 KCNQ1, thallium flux FluxOR fluorescence; hits give high values | B-score at 10 µM | actives 0.35% (n = 310,000) | AID 2648;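 active means fluorescence ratio B-score, a plate-corrected score, at least three library SD, with initial intensity B-score within 5 SD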
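Medium – assay buffer, equal DMSO in all wells · Material – CHO-K1 cell line with stable KCNQ1 potassium channel expression · Signal – kinetic FluxOR thallium fluorescence, 10-s 1-Hz baseline, 110-s post-stimulus read · Compound – single concentration per compound, DMSO matched to controls · Schedule – 37 °C overnight plating, 90-min dark dye load, 20-min compound pretreatment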
KCNQ1 inh – blocks the human KCNQ1 potassium channel; CHO-K1 KCNQ1, FluxOR thallium flux fluorescence; hits give high values; B-score at 10 µM; actives 1.3% (n = 310,000); AID 2642;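 active means compounds whose thallium flux B-score, printed positive for inhibition, exceeds three library SD while starting fluorescence stays within three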;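 further: channel opened by potassium depolarization with thallium stimulus after 20 min compound exposure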
KCNQ1 inh valid – reconfirmed blocker of the human KCNQ1 potassium channel; shares compounds with KCNQ1 inh; KCNQ1 cell line, FluxOR thallium flux fluorescence; inhibition, % at 10 µM; actives 93% (n = 1,600); AID 588353;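 active means primary screen active, with duplicate mean exceeding buffer control mean plus 3 SD of buffer wells, cut at about 28% in these data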;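 further: 0% = buffer control ratio and 100% = XE991 inhibitor control ratio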
CHO KCNQ1 ctr – counter-screen for KCNQ1 inhibitors: effect in parental CHO cells; fluorescence ratio (Tl flux) at 10 µM; parental CHO-K1, FluxOR thallium flux fluorescence ratio; hits give low values; zero means no signal rise above baseline; actives 21% (n = 1,600); shares compounds with KCNQ1 inh;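 active means mean of duplicate thallium-flux fluorescence ratios in parental host cells more than 5 SD below the buffer control mean, cut at about 0.38 in these data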;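 further: ratio is peak minus minimum fluorescence divided by baseline fluorescence; actives read low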
KCNQ1 ephys val – human KCNQ1 inhibition validated by electrophysiology | KCNQ1-CHO cells, automated patch clamp current | calls only at 10 µM | AID 624120 | shares compounds with KCNQ1 inh | actives 20% (n = 490);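 active means KCNQ1 current drop exceeding 3 SD of negative control wells, seen in both duplicate runs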;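 further: steady state current during a 2 s step from -80 to +40 mV; negative values mean current inhibition and positive values mean potentiation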
KCNQ2 inh – selectivity of KCNQ1 inhibitors: inhibition of rat KCNQ2 channel; shares compounds with KCNQ1 inh; KCNQ2 cells, FluxOR thallium flux fluorescence; inhibition, % at 10 µM; actives 71% (n = 1,600); AID 651746;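 active means mean percent inhibition of the KCNQ2 thallium signal more than 5 SD above the buffer-only control wells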;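 further: KCNQ2 expressed in CHO cells; 0% = buffer control wells and 100% = XE-991 inhibitor control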
KCNQ1-KCNE1 inh – selectivity of KCNQ1 inhibitors: inhibition of human KCNQ1/KCNE1 channel; inhibition, % at 10 µM; actives 77% (n = 1,600); KCNQ1/KCNE1 cells, FluxOR thallium flux fluorescence; shares compounds with KCNQ1 inh;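 active means mean percent inhibition of duplicate wells above the buffer-only control mean plus 3 SD of those controls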;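 further: 0% = buffer only wells and 100% = XE-991 inhibitor control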
* = called active by the depositor; i = inactive; · = not tested or not shown; + = active, no number. Most compounds without a hit are left out; they make up all but 3.7% or so of the library.

SMILES	Kir21 block	KCNK9 inh	KCNK3 block	hERG rescue	KCNQ1 pot	KCNQ1 inh	KCNQ1 inh valid	CHO KCNQ1 ctr	KCNQ2 inh	KCNQ1-KCNE1 inh	others
CCC(C)Nc1nc(-c2cccc(OC)c2O)nc2ccccc12 (stereo not given)	0.89	i	-12*	-26	i	11*	125*	0.31*	i	139%*
CCC1CCCCN1C(=O)c1cc(COc2ccc3ncccc3c2)on1 (stereo not given)	-1.5	i	-9*	-23	i	12*	124*	0.48	86%*	112%*
O=C(CCCCn1ccc(=O)[nH]c1=O)Nc1ccc(O)c(C(=O)O)c1	·	·	i	·	·	·	·	·	·	·
S=C(Nc1ccccc1)Nc1cccc(Br)c1	0.67	i	i	-18	i	8*	60*	0.47	i	60%*
O=C(N/N=C\c1ccc(Sc2ccccn2)o1)c1cccc(F)c1	-0.56	i	i	3	i	i	·	·	·	·
COc1ccc(S(=O)(=O)C(C#N)c2nc3ccccc3nc2N2CCCC(C)C2)cc1 (stereo not given)	0.01	i	i	-13	i	9*	124*	0.44	106%*	126%*	KCNQ1 ephys val=i
COc1ccc(NC(=O)CSc2n[nH]c(-c3ccccc3)n2)cc1S(N)(=O)=O	·	·	i	·	·	·	·	·	·	·
Cc1cccc(NC(=O)c2ccc(C3SCC(=O)N3CCc3ccccc3)cc2)c1 (stereo not given)	-0.34	i	i	-20	i	7*	99*	0.43	109%*	82%*	KCNQ1 ephys val=i
Cn1nccc1C(=O)NC1CC(C)(C)Cc2c1cnn2-c1ccc(F)cc1 (stereo not given)	-0.08	i	i	-7	i	6*	0	0.55	i	i
CC1(C)CC(=O)C2=C(C1)N1C(=C(C#N)C2c2ccc(Cl)cc2)N=C(N)c2ccccc21 (stereo not given)	-0.04	i	i	-11	i	8*	74*	0.41	77%*	70%*
CCCSc1nnc(NC(=O)c2sc3nc(-c4cccs4)ccc3c2N)s1	-2.4	i	i	-22	i	i	·	·	·	·
CCc1ccc(NC(=O)C2CCC(CNC(=O)[C@@H]3Cc4ccccc4CN3)CC2)cc1 (stereo not given in full)	-0.11	i	i	-7	i	i	·	·	·	·
O=C(c1ccccc1)c1sc(N2CCCCCC2)nc1-c1ccccc1	0.63	i	i	-2	i	7*	124*	0.43	123%*	+	KCNQ1 ephys val=i
CCC(=O)N1CCN(c2nc(CC)nc3sc4c(c23)CCCC4)CC1	0.12	i	i	2	i	i	·	·	·	·
CC(C)N1CCc2c(sc(NC(=S)NC(=O)c3ccccc3)c2C#N)C1	-3.5	i	i	-16	i	7*	0	0.5	i	48%*
Cc1ccc(C)c(NC(=O)c2nc(-c3ccccc3)n(-c3ccccc3)n2)c1	0.24	i	i	-11	i	i	·	·	·	·
O=C(c1cc(COc2cccc(C(F)(F)F)c2)on1)N1CCC(c2ccncc2)CC1	-0.58	i	i	-15	i	12*	128*	0.47	80%*	106%*	KCNQ1 ephys val=i
